Drawing on ChEMBL document CHEMBL1772977, “Synthesis and biological evaluation of novel 4-benzylpiperazine ligands for sigma-1 receptor imaging” (Bioorg Med Chem, 2011), this text covers Ki for three compounds.

Experiment [1] has as its target 3-beta-hydroxysteroid-Delta(8),Delta(7)-isomerase (Homo sapiens, UniProt Q15125). The experiment in a line: Binding affinity to emopamil binding protein.
Experiment [2] is described as follows: Displacement of [3H]ditolylguanidine from sigma 2 receptor in rat liver membrane by competitive binding assay. It is filed as cell membranes. The method, boiled down: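 Sigma-2 competition binding used rat liver membranes with [3H]ditolylguanidine as radioligand. 10 µM dextrallorphan was present to mask sigma-1 sites. Ki was derived by Cheng–Prusoff from at least three independent experiments, each in triplicate, and is reported as mean ± SD.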

For experiment [3], the target named is Sigma non-opioid intracellular receptor 1 (Rattus norvegicus, UniProt Q9R0C9). The experiment in a line: Displacement of (+)-[3H]pentazocine from sigma 1 receptor in rat brain membranes by competitive binding assay. It is filed as cell membranes. The method, boiled down: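 Sigma-1 competition binding used rat brain membranes as receptor material with (+)-[3H]pentazocine as radioligand. Ki was derived by Cheng–Prusoff from at least three independent experiments, each in triplicate, and is reported as mean ± SD.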
Sequence of Sigma non-opioid intracellular receptor 1 (Q9R0C9 whole entry): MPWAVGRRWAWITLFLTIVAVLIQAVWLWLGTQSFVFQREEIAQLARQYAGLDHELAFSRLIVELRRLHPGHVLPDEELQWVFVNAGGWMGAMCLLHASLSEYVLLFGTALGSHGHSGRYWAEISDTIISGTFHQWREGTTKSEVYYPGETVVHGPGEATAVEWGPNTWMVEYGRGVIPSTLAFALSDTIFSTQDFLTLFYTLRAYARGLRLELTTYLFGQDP

Sequence of 3-beta-hydroxysteroid-Delta(8),Delta(7)-isomerase (Q15125 whole entry): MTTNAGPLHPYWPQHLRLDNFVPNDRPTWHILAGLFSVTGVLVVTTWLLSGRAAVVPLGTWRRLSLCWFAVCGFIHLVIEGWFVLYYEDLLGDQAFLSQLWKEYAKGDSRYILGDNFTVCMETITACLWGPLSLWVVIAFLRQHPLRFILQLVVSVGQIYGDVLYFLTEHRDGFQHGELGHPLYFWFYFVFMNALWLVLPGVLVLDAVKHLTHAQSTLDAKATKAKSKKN

In the case of `COc1cc(CCN2CCN(CCCc3ccccc3)CC2)ccc1O[11CH3]`, the affinity in experiment [1] corresponds to a Ki of 1.72 nM.

With `Fc1ccc(CN2CCN(Cc3ccc4c(c3)OCO4)CC2)cc1`, the inhibitory constant (Ki) in experiment [2] was 52.2 nM; in experiment [3], 0.85 nM.

Consider `Cc1ccc(CN2CCN(Cc3ccc4c(c3)OCO4)CC2)cc1`, for which the inhibition constant Ki in experiment [2] came to 49.8 nM; in experiment [3], 0.91 nM.
